The source made the active and inactive calls. The rule behind the calls is not given here.
Experiments:
[1] = Metabolic stability in blood of athymic nude mouse transfected with human HT-29 cells at 4 to 8 MBq, iv after 10 mins by radio-HPLC analysis; format: ADME, organism-based; details: read-out: Stability
Procedure, shortened: (§1)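 Blood samples were taken from HT29 xenografted nude mice at 10 and 30 min post-injection. Intact tracer was quantified by radio-HPLC. Radiochemical purity of the injected tracer was above 99% by radio-HPLC.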

Tumour [2] = test: Drug uptake in tumor of athymic nude mouse xenografted with human HT-29 cells at 4 to 8 MBq, iv after 60 mins by gamma-counting analysis; format: ADME, organism-based, Neoplasm; details: in vivo, 1 h
Procedure, shortened: (§2)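 Biodistribution in nude mice carrying HT29 xenografts with 7–10 mm tumor diameter. Tissues were sampled at 10, 30 and 60 min post-injection. Uptake is expressed as % ID/g, and tumor-to-organ ratios were also calculated. Values are mean ± SD from two animals.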

Kidney = test: Drug uptake in kidney of athymic nude mouse xenografted with human HT-29 cells at 4 to 8 MBq, iv after 10 to 60 mins by gamma-counting analysis; format: ADME, organism-based; details: in vivo; procedure, shortened: as §2
[3] = Octanol-water partition coefficient, log D of the compound at pH 7.4 by gamma-counting analysis; format: physicochemical
Tumour [4] = test: Drug uptake in tumor of athymic nude mouse transfected with human HT-29 cells at 1 to 3 MBq, iv after 45 to 65 mins by PET imaging analysis in presence of SR142948A; format: ADME, organism-based, Neoplasm; details: in vivo
Procedure, shortened: (§3)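 Small-animal PET of HT29 xenografted nude mice (tumor diameter 7–10 mm), with images taken 45–65 min post-injection. Tumor uptake was quantified by μPET as % ID/g. For blocking, 3 mg/kg of the […] NTS1 ligand SR142948A was co-injected with the tracer. Values are mean ± SEM from 4 animals.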

Tumour [5] = test: Drug uptake in tumor of athymic nude mouse transfected with human HT-29 cells at 1 to 3 MBq, iv after 45 to 65 mins by PET imaging analysis; format: ADME, organism-based, Neoplasm; details: in vivo; procedure, shortened: as §3
Brain = test: Drug uptake in Sprague-Dawley rat brain by autoradiography; format: ADME, tissue-based; details: in vivo
Nucleic Acid [6] = test: Ratio of drug uptake in tumor to blood of athymic nude mouse xenografted with human HT-29 cells at 4 to 8 MBq, iv after 10 to 60 mins by gamma-counting analysis; format: ADME, organism-based; details: tumour
Procedure, shortened: (§4)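 [18F]-labelled tracer (radiochemical purity >99% by radio-HPLC) injected into nude mice bearing HT29 xenografts with 7–10 mm tumour diameter. Organ and tumour uptake were measured as % ID/g at 10, 30 and 60 min post-injection. Tumour-to-organ ratios were derived from these values and reported as mean ± SD of two animals.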

Blood = test: Drug uptake in blood of athymic nude mouse transfected with human HT-29 cells at 4 to 8 MBq, iv after 10 to 60 mins by gamma-counting analysis; format: ADME, organism-based; details: in vivo; procedure, shortened: as §2
Serum = test: Metabolic stability in human serum after 5 to 180 mins by radio-HPLC analysis; format: ADME, cell-free
Nucleic Acid [7] = test: Ratio of drug uptake in tumor to kidney of athymic nude mouse transfected with human HT-29 cells at 4 to 8 MBq, iv after 60 mins by gamma-counting analysis; format: ADME, organism-based; details: in vivo, 1 h; procedure, shortened: as §4
[8] = Metabolic stability in blood of athymic nude mouse xenografted with human HT-29 cells at 4 to 8 MBq, iv after 30 mins by radio-HPLC analysis; format: ADME, organism-based; details: read-out: Stability; procedure, shortened: as §1
Tumour [9] = test: Drug uptake in tumor of athymic nude mouse xenografted with human HT-29 cells at 4 to 8 MBq, iv after 10 mins by gamma-counting analysis; format: ADME, organism-based, Neoplasm; details: in vivo; procedure, shortened: as §2
Liver = test: Drug uptake in liver of athymic nude mouse transfected with human HT-29 cells at 4 to 8 MBq, iv after 10 to 60 mins by gamma-counting analysis; format: ADME, organism-based; details: in vivo; procedure, shortened: as §2
[10] = target: Neurotensin receptor type 1 (Homo sapiens, UniProt P30989); test: Displacement of [3H]neurotensin from human NTS1 receptor expressed in CHO cells; format: cell-based
Neurotensin receptor type 1, sequence (P30989 whole entry): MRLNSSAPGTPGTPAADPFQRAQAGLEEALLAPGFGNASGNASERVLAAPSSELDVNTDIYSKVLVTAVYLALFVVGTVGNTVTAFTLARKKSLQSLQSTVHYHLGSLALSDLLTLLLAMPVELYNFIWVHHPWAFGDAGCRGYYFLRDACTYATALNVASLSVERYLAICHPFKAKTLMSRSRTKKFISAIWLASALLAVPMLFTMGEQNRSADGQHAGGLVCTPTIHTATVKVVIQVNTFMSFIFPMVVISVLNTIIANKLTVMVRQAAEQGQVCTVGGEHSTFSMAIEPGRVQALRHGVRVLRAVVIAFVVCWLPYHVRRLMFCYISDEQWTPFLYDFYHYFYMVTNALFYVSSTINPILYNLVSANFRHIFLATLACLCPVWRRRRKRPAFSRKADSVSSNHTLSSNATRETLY

[11] = target: Neurotensin receptor type 1 (Rattus norvegicus) (UniProt P20789); test: Binding affinity to NTS1 receptor in Sprague-Dawley rat brain at 10 MBq after 60 mins by autoradiography in presence of neurotensin; details: 10 M, tested as the 18F-labelled form
Neurotensin receptor type 1 (Rattus norvegicus), sequence (P20789 whole entry): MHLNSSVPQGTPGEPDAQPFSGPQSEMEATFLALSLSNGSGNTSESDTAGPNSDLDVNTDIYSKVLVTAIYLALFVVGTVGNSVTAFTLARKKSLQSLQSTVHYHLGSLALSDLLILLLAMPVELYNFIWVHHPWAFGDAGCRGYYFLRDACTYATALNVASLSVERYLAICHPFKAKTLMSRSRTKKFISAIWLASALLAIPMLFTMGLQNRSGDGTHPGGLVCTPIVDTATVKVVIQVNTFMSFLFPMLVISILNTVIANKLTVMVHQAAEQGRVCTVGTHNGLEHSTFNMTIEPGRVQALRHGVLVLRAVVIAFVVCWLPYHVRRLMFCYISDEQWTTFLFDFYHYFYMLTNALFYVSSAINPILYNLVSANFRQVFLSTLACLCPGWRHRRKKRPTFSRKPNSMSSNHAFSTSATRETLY

[12] = target: Neurotensin receptor type 1 (Rattus norvegicus) (UniProt P20789); test: Binding affinity to NTS1 receptor in Sprague-Dawley rat brain at 10 MBq after 60 mins by autoradiography; details: 10 M, tested as the 18F-labelled form
[13] = target: T1, Neurotensin receptor type 2 (Rattus norvegicus) (UniProt Q63384); test: Binding affinity to NTS2 receptor in Sprague-Dawley rat brain cortex at 10 MBq after 60 mins by autoradiography in presence of H-Arg-Arg-Pro-N-h-Tyr-Ile-Leu-OH; details: 10 M, tested as the 18F-labelled form
T1 sequence (whole entry): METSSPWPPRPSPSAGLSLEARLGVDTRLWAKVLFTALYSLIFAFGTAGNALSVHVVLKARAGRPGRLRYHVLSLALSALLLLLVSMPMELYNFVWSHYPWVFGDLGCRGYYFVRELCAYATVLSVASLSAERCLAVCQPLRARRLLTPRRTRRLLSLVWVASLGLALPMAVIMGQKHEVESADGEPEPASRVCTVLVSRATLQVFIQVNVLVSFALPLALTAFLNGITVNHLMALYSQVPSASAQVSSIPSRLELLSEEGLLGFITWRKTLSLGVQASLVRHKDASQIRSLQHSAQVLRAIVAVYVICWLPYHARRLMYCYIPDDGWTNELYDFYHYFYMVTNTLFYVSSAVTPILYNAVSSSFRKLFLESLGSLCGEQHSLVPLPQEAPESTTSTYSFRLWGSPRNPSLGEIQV

[14] = target: Neurotensin receptor type 1 (Rattus norvegicus) (UniProt P20789); test: Binding affinity to NTS1 receptor in Sprague-Dawley rat brain at 10 MBq after 60 mins by autoradiography in presence of H-Arg-Arg-Pro-N-h-Tyr-Ile-Leu-OH; details: 10 M, tested as the 18F-labelled form
[15] = target: Neurotensin receptor type 2 (Homo sapiens, UniProt O95665); test: Displacement of [3H]NT(8 to 13) from human NTS2 receptor expressed in HEK293 cells; format: cell-based
Neurotensin receptor type 2, sequence (O95665 whole entry): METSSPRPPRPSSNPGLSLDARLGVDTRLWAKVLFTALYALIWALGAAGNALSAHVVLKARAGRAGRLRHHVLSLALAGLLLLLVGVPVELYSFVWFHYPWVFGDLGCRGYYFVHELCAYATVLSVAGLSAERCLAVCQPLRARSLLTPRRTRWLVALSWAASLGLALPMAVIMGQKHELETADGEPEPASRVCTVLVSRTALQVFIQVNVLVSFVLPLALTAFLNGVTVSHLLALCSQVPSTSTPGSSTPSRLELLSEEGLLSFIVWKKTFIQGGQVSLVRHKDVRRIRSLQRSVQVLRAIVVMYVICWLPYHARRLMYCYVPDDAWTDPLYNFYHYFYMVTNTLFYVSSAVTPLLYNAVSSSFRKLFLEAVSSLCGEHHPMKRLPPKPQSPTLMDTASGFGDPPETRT

remaining at 10 min [1] [%]	Drug uptake (Tumour [2]) [% ID/g]	Drug uptake (Kidney)	logD [3]	Drug uptake (Tumour [4])	Drug uptake (Tumour [5])	Drug uptake (Brain)	Ratio (Nucleic Acid [6])	Drug uptake (Blood)	Stability (Serum)	Ratio (Nucleic Acid [7])	remaining at 0.5 h [8] [%]	Drug uptake (Tumour [9]) [% ID/g]	Drug uptake (Liver)	Ki [10] [µM]	Activity [11]	Activity [12]	Activity [13]	Activity [14]	Ki [15] [µM]	Structure (SMILES)
> 98	0.74	Active	-0.24	Not Active	Active	Not Active	0.3	Not Active	Stable	8	> 98	0.84	Not Active	–	–	–	–	–	–	COc1cccc(OC)c1-c1cc(C(=O)NC2(C(=O)O)C3CC4CC(C3)CC2C4)nn1-c1ccc(C(=O)N(C)CCCN(C)CCCCc2cn([C@@H]3O[C@H](CO)[C@@H](O)[C@H](O)[C@H]3[18F])nn2)cc1C(C)C (some centres not stated)
–	–	–	–	–	–	–	–	–	–	–	–	–	–	0.00098	Active	Active	Active	Active	0.069	COc1cccc(OC)c1-c1cc(C(=O)NC2(C(=O)O)C3CC4CC(C3)CC2C4)nn1-c1ccc(C(=O)N(C)CCCN(C)CCCCc2cn([C@@H]3O[C@H](CO)[C@@H](O)[C@H](O)[C@H]3F)nn2)cc1C(C)C (some centres not stated)
–	–	–	–	–	–	–	–	–	–	–	–	–	–	0.001	–	–	–	–	0.074	COc1cccc(OC)c1-c1cc(C(=O)NC2(C(=O)O)C3CC4CC(C3)CC2C4)nn1-c1ccc(C(=O)N(C)CCCN(C)C)cc1C(C)C (configuration not stated)
